In ChEMBL document CHEMBL1126871, “Non-steroidal glucocorticoid-like substances: receptor binding and in vivo activity” (J Med Chem, 1993):
The source made the active and inactive calls. The calls are words filed in the database; no cut-off is given here.

Experiments:
[1] = biological target: T1, Glucocorticoid receptor (Rattus norvegicus) (UniProt P06536); experiment: In vivo glucocorticoid profile, depression of adrenal weight in rat at 1 mg/kg peroral dose; type: functional, organism-based; design: dose 1 mg/kg
T1 sequence (whole entry): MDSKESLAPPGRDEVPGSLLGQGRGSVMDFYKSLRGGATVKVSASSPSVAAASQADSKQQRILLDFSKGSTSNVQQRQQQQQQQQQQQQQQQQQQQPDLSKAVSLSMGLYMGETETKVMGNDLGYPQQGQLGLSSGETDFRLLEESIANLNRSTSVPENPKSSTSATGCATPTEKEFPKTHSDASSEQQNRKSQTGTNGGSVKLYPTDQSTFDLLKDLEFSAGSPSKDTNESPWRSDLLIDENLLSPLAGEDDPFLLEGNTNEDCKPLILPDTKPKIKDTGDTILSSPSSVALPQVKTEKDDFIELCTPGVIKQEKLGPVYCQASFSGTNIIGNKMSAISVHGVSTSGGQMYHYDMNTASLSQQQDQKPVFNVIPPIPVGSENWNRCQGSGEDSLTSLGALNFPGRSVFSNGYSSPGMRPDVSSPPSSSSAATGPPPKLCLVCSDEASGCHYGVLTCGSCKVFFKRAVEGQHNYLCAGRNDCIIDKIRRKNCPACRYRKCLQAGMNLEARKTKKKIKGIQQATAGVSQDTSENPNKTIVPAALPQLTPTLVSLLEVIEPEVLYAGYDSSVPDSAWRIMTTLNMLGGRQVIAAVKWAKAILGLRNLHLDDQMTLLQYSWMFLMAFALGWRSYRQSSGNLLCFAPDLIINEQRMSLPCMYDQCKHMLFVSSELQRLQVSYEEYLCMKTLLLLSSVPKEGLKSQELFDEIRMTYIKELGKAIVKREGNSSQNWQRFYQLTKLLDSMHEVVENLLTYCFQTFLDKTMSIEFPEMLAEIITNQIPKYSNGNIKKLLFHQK
Method in brief: (§1)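 Two-week oral dosing test in rats. At the end, thymus weight, adrenal weight and body weight gain are recorded and expressed as % change from control.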

[2] = biological target: T1, Glucocorticoid receptor (Rattus norvegicus); experiment: In vivo glucocorticoid profile, depression of adrenal weight in rat at 5 mg/kg peroral dose; type: functional, organism-based; design: dose 5 mg/kg
Method in brief: (§2)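 Two-week oral glucocorticoid profile in rats. Thymus weight, adrenal weight and body weight gain are each expressed as % change from control.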

[3] = biological target: T1, Glucocorticoid receptor (Rattus norvegicus); experiment: In vivo glucocorticoid profile, depression of thymus weight in rat at 1 mg/kg peroral dose; type: functional, organism-based; design: dose 1 mg/kg; method in brief: as §1
[4] = biological target: T1, Glucocorticoid receptor (Rattus norvegicus); experiment: (§3) In vivo glucocorticoid profile, depression of body weight gain without altered food consumption in rat at 5 mg/kg peroral dose; type: functional, organism-based; design: dose 5 mg/kg; method in brief: as §2
[5] = biological target: T1, Glucocorticoid receptor (Rattus norvegicus); experiment: In vivo glucocorticoid profile, depression of thymus weight in rat at 5 mg/kg peroral dose; type: functional, organism-based; design: dose 5 mg/kg; method in brief: as §2
[6] = biological target: T1, Glucocorticoid receptor (Rattus norvegicus); experiment: In vivo glucocorticoid profile, depression of body weight gain without altered food consumption in rat at 1 mg/kg peroral dose; type: functional, organism-based; design: dose 1 mg/kg; method in brief: as §1
[7] = biological target: T1, Glucocorticoid receptor (Rattus norvegicus); experiment: In vivo antiinflammatory activity in the rat, alpha-tocopherol filled pouch peroral dose; IA = inactive; type: functional, organism-based
Method in brief: (§4)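 Rats receive an air-filled pouch injected with 0.5 mL DL-α-tocopherol. Oral doses are given daily for 7 days, starting on the day of pouch formation, as suspensions in 1% gum tragacanth. ED50 is in mg/kg po.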

[8] = biological target: T1, Glucocorticoid receptor (Rattus norvegicus); experiment: (§5) In vivo glucocorticoid profile, depression of adrenal weight in rat at 25 mg/kg peroral dose; type: functional, organism-based; design: dose 25 mg/kg; method in brief: as §1
[9] = biological target: T1, Glucocorticoid receptor (Rattus norvegicus); experiment: (§6) In vivo glucocorticoid profile, depression of thymus weight in rat at 25 mg/kg peroral dose; type: functional, organism-based; design: dose 25 mg/kg; method in brief: as §1
[10] = biological target: T1, Glucocorticoid receptor (Rattus norvegicus); experiment: In vivo glucocorticoid profile, depression of body weight gain without altered food consumption in rat at 25 mg/kg peroral dose; type: functional, organism-based; design: dose 25 mg/kg; method in brief: as §2
[11] = biological target: T1, Glucocorticoid receptor (Rattus norvegicus); experiment: Relative binding affinity (RBA) for glucocorticoid receptor from rat liver cytosol by displacement of [3H]-RU-28,362
Method in brief: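 Competitive binding to glucocorticoid receptor in liver cytosol from adrenalectomized rats, with [3H]RU28362 as ligand. RBA is derived from the concentrations of dexamethasone and of competitor giving 50% binding inhibition. A value of zero means binding was too low to measure.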

[12] = biological target: T1, Glucocorticoid receptor (Rattus norvegicus); experiment: as §3; type: functional, organism-based; design: dose 5 mg/kg; method in brief: as §1; remark: listed apart in the source
[13] = biological target: T1, Glucocorticoid receptor (Rattus norvegicus); experiment: In vivo glucocorticoid profile, depression of adrenal weight in rat at 50 mg/kg peroral dose; type: functional, organism-based; design: dose 50 mg/kg; method in brief: as §2
[14] = biological target: T1, Glucocorticoid receptor (Rattus norvegicus); experiment: In vivo antiinflammatory activity in the rat, alpha-tocopherol filled pouch 48 mg/kg peroral dose; IA = inactive; type: functional, organism-based; design: dose 48 mg/kg
[15] = biological target: T1, Glucocorticoid receptor (Rattus norvegicus); experiment: In vivo glucocorticoid profile, depression of body weight gain without altered food consumption in rat at 50 mg/kg peroral dose; type: functional, organism-based; design: dose 50 mg/kg; method in brief: as §2
[16] = biological target: T1, Glucocorticoid receptor (Rattus norvegicus); experiment: In vivo glucocorticoid profile, depression of thymus weight in rat at 50 mg/kg peroral dose; type: functional, organism-based; design: dose 50 mg/kg; method in brief: as §2
[17] = biological target: T1, Glucocorticoid receptor (Rattus norvegicus); experiment: In vivo antiinflammatory activity in the rat, alpha-tocopherol filled pouch 25 mg/kg peroral dose; IA = inactive; type: functional, organism-based; design: dose 25 mg/kg; method in brief: as §4
[18] = biological target: T1, Glucocorticoid receptor (Rattus norvegicus); experiment: In vivo antiinflammatory activity in the rat, alpha-tocopherol filled pouch 100 mg/kg peroral dose; IA = inactive; type: functional, organism-based; design: dose 100 mg/kg; method in brief: as §4
[19] = biological target: T1, Glucocorticoid receptor (Rattus norvegicus); experiment: In vivo glucocorticoid profile, depression of adrenal weight in rat at 100 mg/kg peroral dose; type: functional, organism-based; design: dose 100 mg/kg; method in brief: as §2
[20] = biological target: T1, Glucocorticoid receptor (Rattus norvegicus); experiment: In vivo glucocorticoid profile, depression of thymus weight in rat at 100 mg/kg peroral dose; type: functional, organism-based; design: dose 100 mg/kg; method in brief: as §2
[21] = biological target: T1, Glucocorticoid receptor (Rattus norvegicus); experiment: In vivo glucocorticoid profile, depression of body weight gain without altered food consumption in rat at 100 mg/kg peroral dose; type: functional, organism-based; design: dose 100 mg/kg; method in brief: as §2
[22] = biological target: T1, Glucocorticoid receptor (Rattus norvegicus); experiment: In vivo anti-inflammatory activity in the rat, alpha-tocopherol filled pouch peroral dose; type: functional, organism-based; method in brief: as §4
[23] = biological target: T1, Glucocorticoid receptor (Rattus norvegicus); experiment: as §5; type: functional, organism-based; design: dose 25 mg/kg; method in brief: as §2; remark: listed apart in the source
[24] = biological target: T1, Glucocorticoid receptor (Rattus norvegicus); experiment: as §6; type: functional, organism-based; design: dose 25 mg/kg; method in brief: as §2; remark: listed apart in the source
[25] = biological target: T1, Glucocorticoid receptor (Rattus norvegicus); experiment: In vivo antiinflammatory activity in the rat, alpha-tocopherol filled pouch 70 mg/kg peroral dose; IA = inactive; type: functional, organism-based; design: dose 70 mg/kg

## C#C[C@]1(O)CCC2[C@@H]3CCC4=Cc5c(cnn5-c5ccc(F)cc5)C[C@]4(C)C3=CC[C@@]21C (stereo not given in full)
[1]
  Change: -35%
[2]
  Change: -60%
[3]
  Change: -41%
[4]
  Weight gain: -145
[5]
  Change: -76%
[6]
  Weight gain: 0

## C[C@]12Cc3cnn(-c4ccccc4)c3C=C1CC[C@@H]1OC3(CC=C12)C(=O)c1ccccc1C3=O
[7]
  ED50: inactive
[2]
  Change: -38%
[8]
  Change: -50%
[9]
  Change: -62%
[10]
  Weight gain: -86
[4]
  Weight gain: -62
[5]
  Change: -51%

## CN1C(=O)N(C)C(=O)C2(CC=C3[C@H](CCC4=Cc5c(cnn5-c5ccncc5)C[C@@]43C)O2)C1=O
[11]
  RBA: 0.72%

## CC(=O)C1CC=C2[C@H](CCC3=Cc4c(cnn4-c4ccc(F)cc4)C[C@@]32C)C1C(C)=O (stereo not given in full)
[2]
  Change: -40%
[12]
  Weight gain: -80

## C=CCN1C(=O)N(CC=C)C(=O)C2(CC=C3[C@H](CCC4=Cc5c(cnn5-c5ccc(F)cc5)C[C@@]43C)O2)C1=O
[13]
  Change: -37%
[14]
  ED50: inactive
[15]
  Weight gain: -58
[16]
  Change: -34%

## CCCN1C(=O)N(CCC)C(=O)C2(CC=C3[C@H](CCC4=Cc5c(cnn5-c5ccc(F)cc5)C[C@@]43C)O2)C1=O
[13]
  Change: 0%
[17]
  ED50: inactive
[15]
  Weight gain: 0
[16]
  Change: 0%

## CCOC(=O)C1(C(=O)OCC)CCC=C2[C@@H]1CCC1=Cc3c(cnn3-c3ccc(F)cc3)C[C@@]12C
[2]
  Change: 0%
[18]
  ED50: inactive
[19]
  Change: -47%
[20]
  Change: -80%
[21]
  Weight gain: -186
[4]
  Weight gain: 0
[5]
  Change: 0%

## C[C@]12CCC(=O)C=C1CC[C@@H]1[C@@H]2[C@@H](O)C[C@@]2(C)[C@H]1CC[C@]2(O)C(=O)CO
[22]
  ED50: 18 mg/kg

## CC(C)N1C(=O)N(C(C)C)C(=O)C2(CC=C3[C@H](CCC4=Cc5c(cnn5-c5ccc(F)cc5)C[C@@]43C)O2)C1=O
[13]
  Change: 0%
[17]
  ED50: inactive
[15]
  Weight gain: 0
[16]
  Change: 0%

## COC(=O)CN1C(=O)N(CC(=O)OC)C(=O)C2(CC=C3[C@H](CCC4=Cc5c(cnn5-c5ccc(F)cc5)C[C@@]43C)O2)C1=O
[23]
  Change: 0%
[24]
  Change: 0%
[25]
  ED50: inactive
[10]
  Weight gain: 0
